Data set [1] is described as follows: Induction of [32P]-labeled 49-mer oligonucleotide duplex DNA 12 with GNC sequence at terminus (unknown origin) interstrand cross-linking at 1 mM after 16 hrs by PAGE. The essentials: (§1)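 32P-labelled 12a (1.0 μM) annealed with 1.5 equiv of 12b in 10 mM potassium phosphate pH 7 / 100 mM NaCl (65 °C for 3 min, then slow cooling). Duplex incubated with compound (final 1 μM–5 mM), with or without H2O2, in NaCl and potassium phosphate pH 8 at room temperature for 16 h. Quenched in formamide; 20% denaturing PAGE.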

Data set [2] is described as follows: Ratio of induction of [32P]-labeled 49-mer oligonucleotide duplex DNA 12 with GNC sequence at terminus (unknown origin) interstrand cross-linking in presence of H2O2 to induction of [32P]-labeled 49-mer oligonucleotide duplex DNA 12 with GNC sequence at terminus (unknown origin) in absence of H2O2. Put shortly: as §1
The nature of data set [3]: Induction of [32P]-labeled 49-mer oligonucleotide duplex DNA 12 with GNC sequence at terminus (unknown origin) interstrand cross-linking at 50 uM after 16 hrs by PAGE in presence of H2O2. Put shortly: as §1
Data set [4] is described as follows: Drug level in deuterated phosphate buffer treated with 40 mM N,N-Bis(2-chloroethyl)-4-(4,4,5,5-tetramethyl-1,3,2-dioxaborolan-2-yl)aniline after 24 hrs by 1H-NMR analysis. The class given is physicochemical. The essentials: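 1H NMR of the boronate mustard (40 mM) held 24 h in deuterated potassium phosphate buffer (4.0 mM) with no H2O2. Solvent was 1.0 M deuterated potassium phosphate buffer/DMSO-d6/D2O = 2:450:48.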

For the compound `CC1(C)OB(c2ccc(N(CCOS(C)(=O)=O)CCOS(C)(=O)=O)cc2)OC1(C)C`, the Activity in data set [1] is 22%; in data set [3] it was 3%. The Ratio in data set [2] was determined as 3.
`CC(C)(O)C(C)(C)O`: in data set [4], the Drug metabolism result is listed as “metabolite_detected”.

(Values after ChEMBL document CHEMBL3286203, “Reactive oxygen species (ROS) inducible DNA cross-linking agents and their effect on cancer cells and normal lymphocytes” (J Med Chem, 2014).)
